Published values of several laboratories.
Each line is one published result; the experiments were not run side by side.
FGFR4: Fibroblast growth factor receptor 4 (FGFR4, Homo sapiens, UniProt P22455)

CC(C)(C)c1nc2c(s1)c1nc(N)ncc1c1ccc(NS(=O)(=O)c3c(F)cccc3F)c(F)c12  remaining activity (FGFR4; enzyme activity; inhibitor; radiometric; 1 µM): 104%
C=CC(=O)Nc1cc(Nc2nccc(Nc3cc(Cl)c(F)cc3C(C)(C)O)n2)c(OC)cc1N1CC[C@@H](N(C)C)C1  inhibition (FGFR4; enzyme activity; inhibitor; 1 µM): 2%
Cc1ccc(C(=O)NCc2ccsc2)cc1C#Cc1cn(C(C)C)c2ncnc(N)c12  activity vs control (FGFR4; enzyme activity; inhibitor; 1 µM): 99%
O=C(Nc1cnn(-c2csc(C(=O)NC3COC3)c2)c1)Nc1ccccc1Cl  remaining activity (FGFR4; enzyme activity; inhibitor; 5 µM): 88.2%
CNc1cccc2cc(C(=O)Nc3ccc(C(=O)O)cc3)c(=O)[nH]c12  inhibition (FGFR4; enzyme activity; inhibitor; 10 µM): 2.6%
CCN(CC)c1ccc(C2=NNC(=O)CC2C)cc1[N+](=O)[O-] (centres unmarked)  remaining activity (FGFR4; enzyme activity; inhibitor; 10 µM): 93%
CCCCN(CCCC)C(=O)CN1C[C@H](c2cc(OC)c3c(c2)OCO3)[C@@H](C(=O)O)[C@@H]1CC(C)(C)CCC  remaining binding (FGFR4; cell-free assay; competition with immobilised ligand; 1 µM): 100%
Cc1ccc(C(=O)Nc2ccc(CN3CCN(C)CC3)c(C(F)(F)F)c2)cc1C#Cc1cnc2cccnn12  remaining signal (FGFR4; cell-free assay; 23.5 nM): 49%
CCN(CC)CCNC(=O)c1c(C)[nH]c(/C=C2\C(=O)Nc3ccc(F)cc32)c1C  inhibition (FGFR4; enzyme activity; inhibitor; 0.3 µM): -11%
Cn1cc(Cl)c2c(Oc3c(F)cc(Nc4cc(Cl)nc(N)n4)cc3F)ccnc21  remaining binding (FGFR4; cell-free assay; competition with immobilised ligand; 0.1 µM): 86%
CNC(=O)c1cc(Oc2ccc(NC(=O)Nc3ccc(Cl)c(C(F)(F)F)c3)cc2)ccn1  inhibition (FGFR4; enzyme activity; inhibitor; 10 µM): 47%
COc1cc(-c2cn(C3CCc4c(F)cccc4N(CC(F)(F)F)C3=O)nn2)ccc1-n1cnc(C)c1 (centres unmarked)  remaining binding (FGFR4; cell-free assay; competition with immobilised ligand; 1 µM): 100%
CC/C(=N\NC(=O)NCc1cccc(O)c1)c1ccc(O)c(C)c1O  inhibition (Fibroblast growth factor receptor 4 (FGFR4, Homo sapiens, UniProt P22455, V550L); enzyme activity; inhibitor; 0.1 µM): 3.5%
Cn1nc(C(=O)NCc2ccc(C(=O)O)cc2)cc1-c1ccc2[nH]ccc2c1  remaining binding (FGFR4; cell-free assay; competition with immobilised ligand; 0.1 µM): 100%
CCCS(=O)(=O)Nc1ccc(F)c(C(=O)c2c[nH]c3ncc(-c4ccc(Cl)cc4)cc23)c1F  inhibition (FGFR4; enzyme activity; inhibitor; 1 µM): < 10%
COc1cc2nccc(Oc3ccc(NC(=O)c4c5n(n(-c6ccc(F)cc6)c4=O)CCCC5)cc3)c2cc1OC  inhibition (FGFR4; enzyme activity; inhibitor; 0.1 µM): 5%
COc1cc2ncnc(Nc3ccc(Oc4ccccc4)cc3C)c2cc1OC  inhibition (FGFR4; enzyme activity; inhibitor; 1 µM): -3%
CS(=O)(=O)N1CCCC(NC(=O)[C@H](CCC2CCCCC2)NC(=O)c2ccc(CNC(=O)c3cnc4ccccn34)cc2)C1 (some centres unmarked)  remaining binding (FGFR4; cell-free assay; competition with immobilised ligand; 0.1 µM): 100%
N#CCCc1ccc2c(c1)-c1[nH]c3ccc([N+](=O)[O-])cc3c1CC(=O)N2  remaining signal (FGFR4; cell-free assay; 0.5 µM): 89.1%
CN(C)CC#Cc1ccc(OCCCc2sc(N3CCc4cccc(C(=O)Nc5nc6ccccc6s5)c4C3)nc2C(=O)O)c(F)c1  remaining binding (FGFR4; cell-free assay; competition with immobilised ligand; 1 µM): 100%
Cc1ccc(Nc2nccc(N(C)c3ccc4c(C)n(C)nc4c3)n2)cc1S(N)(=O)=O  remaining signal (FGFR4; cell-free assay; 0.5 µM): 68.3%
C[C@@]1(Cc2ccc(C#N)cc2)C(=O)N(c2cc(Cl)cc(Cl)c2)c2ncc(C(=O)NC3(c4nc(C5CCC5)no4)CC3)n21  remaining binding (FGFR4; cell-free assay; competition with immobilised ligand; 1 µM): 96%
COc1cc(Cl)c(C(=O)N[C@@H](CN[C@H]2CC[C@@H](N)CC2)Cc2ccc(C#N)cc2)cc1-c1ccc(CN[C@H](C)c2ccc(C)cc2)o1  remaining activity (FGFR4; enzyme activity; inhibitor; 1 µM): 96%
